SENP1 FRET inh: SENP1 (human) catalytic domain inhibition; AID 624204; Q9P0U3; 360,000 tested, 0.21% active; inhibition, % at 10 µM; recombinant SENP1 catalytic domain, CyPet-SUMO1-YPet FRET cleavage;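 active means inhibition at least 30% at 10 µM, raw YFP signal under a set limit, fluorescence ratio 0.5 to 1.5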;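 further: 0% = enzyme with DMSO and 100% = no enzyme wells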
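material = recombinant human SENP1 catalytic domain, His6-tagged | quantity = 20 pM enzyme | reagent = 25 nM SUMO1 FRET substrate | compound dosing = 10 µM single point, 0.5% DMSO | timing = 50 min enzyme reaction, room temperature, light-protected | detection = FRET, CFP and YFP emission | control set = no-enzyme low, enzyme-DMSO high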
H9c2 protect: protects H9c2 cardiomyocytes from peroxide injury | 360,000 tested, 0.63% active | AID 588492 | protection from H2O2 cell death, % at 20 µM | H2O2 injury protection, ATPLite, 2 h;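 active means compounds giving at least 50% protection of heart cells from peroxide-induced death in the single-dose screen, raw or plate-pattern-corrected value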;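 further: 0% = DMSO wells with peroxide and 100% = DMSO wells without peroxide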
Arrestin-AP2 inh: human beta-arrestin and AP2 interaction inhibition | 340,000 tested, 0.31% active | FITC-arrestin peptide / GST-AP2 beads, flow cytometry; AP2 beta2 appendage carries R879A mutation | inhibition, % at 10 µM;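 active means inhibition above a set limit, near 3 SD of compounds lacking own fluorescence, cut at about 54% in these data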;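 further: plate controls were DMSO wells for no effect and 5 µM unlabelled arrestin peptide for full effect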
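test system = AP2 appendage R879A on GSH beads | buffer or medium = PBS plus Tween 20 (0.05%) and BSA (0.1%) | incubation = 12 min plus 1 h, RT | detection = bead flow cytometry, FITC channel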
iPSC survival up: hiPSC single-cell survival enhancement | AID 602274 | 360,000 tested, 0.044% active | ATPlite luminescence; 100% = ROCK inhibitor wells, 0% = DMSO | survival enhancement, % at 20 µM; in the data active means survival enhancement above about 18%;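 further: cells exposed to compounds for 16 hours before the ATP read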
FAS-TE inh: FAS thioesterase (human) inhibition; 360,000 tested, 0.67% active; P49327; inhibition, % at 15 µM; AID 602261; recombinant FAS-TE, OMFH fluorogenic substrate, fluorescence endpoint;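 active means compounds whose normalised, plate-corrected inhibition of enzyme fluorescence in the single-dose primary screen is 50% or more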;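 further: 0% = DMSO with enzyme and 100% = substrate without enzyme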
NR3A LBD binder: modulates the human NR3A ligand-binding domain | AID 1259313 | 340,000 tested, 2.5% active | NR3A LBD differential scanning fluorimetry, Tm shift; 0% = protein alone, 100% = glycine-bound protein | Tm shift relative to glycine control, % at 25 µM;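 active means melting temperature shift of at least 10% of the positive control shift, at one fixed dose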
Arr AP2 CP1: blocks beta-arrestin peptide binding to human AP2 | AID 504908 | inhibition, % at 10 µM | GST-AP2 beads, FITC arrestin peptide binding, flow cytometry; GST-fused beta2-adaptin appendage, R879A mutant | 1,300 tested, 2% active | shares compounds with Arrestin-AP2 inh;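 active means inhibition above a set limit, roughly 3 SD of non-fluorescent compound noise, cut at about 38% in these data; inactive means inhibition at or below that limit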;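 further: loss of bead fluorescence from 50 nM FITC arrestin peptide bound to appendage; 0% = negative control wells and 100% = excess unlabelled arrestin peptide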
GST GSH counter: GST-GSH bead binding interference, counter-screen; GST-fluorescein binding to GSH beads, fluorescence; 1,300 tested, 2% active; inhibition, % at 10 µM; shares compounds with Arrestin-AP2 inh;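 active means inhibition above 50%, about 3 SD of the inhibition seen with non-fluorescent compounds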;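 further: fluorescein maleimide labelled GST captured on 4 micron glutathione beads; higher means more loss of bead fluorescence from quenching or blocked binding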
Numbers without * were called inactive; . = no result shown. Compounds with a hit are over-represented: about 4% of the library has one in this group of screens.

SMILES	SENP1 FRET inh	H9c2 protect	Arrestin-AP2 inh	iPSC survival up	FAS-TE inh	NR3A LBD binder	Arr AP2 CP1	GST GSH counter
COc1cccc(-c2nnc(SC(C(=O)c3c[nH]c4ccccc34)c3ccccc3)n2C)c1 (centres undefined)	-1	-6	98*	1	12	0	11	6
COC(=O)[C@]12CCCCC=C1N(Cc1cccc3ccccc13)C(=O)[C@H](CC(=O)NCc1cccc(C(F)(F)F)c1)C2	3	.	.	0	23	.	.	.
Cn1c(N)c(C(=O)COC(=O)c2ccc(OC(F)F)cc2)c(=O)n(C)c1=O	-1	-1	16	2	1	1	0	-1
O=C(CCn1c(=S)[nH]c2ccccc2c1=O)Nc1ccc(F)cc1	3	5	74*	0	-2	-6	14	84*
OCC[C@@H]1C[C@H](O)[C@@H](O)[C@@]2(OCCCc3cc(Cl)ccc32)O1	0	16	.	-1	-8	.	.	.
COC(=O)c1ccc(C(=O)Nc2ccc(C(C)C)cc2N)cc1	0	-4	57*	-2	-1	-3	15	-2
O=C(NCc1ccncc1)[C@@H]1CCCN1C(=O)[C@H]1CCCN1C(=O)c1cccc(Cl)c1	3	.	.	2	-8	.	.	.
CCOC(=O)[C@]12Cc3c(cc(OC)c(OC)c3OC)[C@H]1N(Cc1ccccc1)C(=O)c1cc(OC)ccc12	-2	.	.	-1	22	.	.	.
C[C@H]1CCCCO[C@H](CN(C)Cc2ccc(C(=O)O)cc2)[C@@H](C)CN([C@@H](C)CO)C(=O)c2cc(NS(=O)(=O)c3cn(C)cn3)ccc2O1	-1	-4	.	0	-6	.	.	.
COCCNC(=O)C1(C)CCN(C(=O)c2cc(C(C)(C)C)nn2C)C1 (centres undefined)	1	6	.	0	-4	.	.	.
C[C@H](CO)N1C[C@H](C)[C@@H](CN(C)C(=O)NC2CCCCC2)Oc2ccc(NS(=O)(=O)c3ccccc3)cc2C1=O	0	5	-11	-2	-9	-1	.	.
O=C1c2ccccc2C(=O)c2c1cccc2N1CCCC1	5	-1	41	1	24	1	.	.
CCOC(=O)c1c(N)sc(C(=O)Nc2ccccc2F)c1C	3	-16	-12	0	1	-15	.	.
CC(C)(C)OC(=O)N[C@@H](Cc1ccccc1)c1nnc(S(=O)(=O)Cc2cccc(F)c2)o1	.	.	.	.	.	-29	.	.
O=C(CCC(=O)N1CCN(S(=O)(=O)c2ccc(Cl)cc2)CC1)NCc1ccccc1	0	-10	58*	-1	-2	-1	10	-1
COc1cccc(CNC(=O)c2ccncc2)c1	-1	7	68*	0	-2	1	-5	-2
Cc1ccccc1OCC(=O)OCC(=O)NC1CCCC(C)C1C (centres undefined)	5	-7	.	2	-3	.	.	.
COc1ccc(C(=O)N/C(=C/c2cccnc2)C(=O)Nc2cccc(C(C)=O)c2)cc1OC	0	-2	-4	0	-2	0	.	.
CNc1cncc(-c2ccc(OC)cc2OC)n1	-2	3	.	-2	-11	.	.	.
COc1ccc(S(=O)(=O)N2CCN(C)CC2)cc1NC(=O)c1ccccc1C	1	0	26	1	-4	-1	-1	-4
CCOC(=O)C(=Cc1ccc(OCc2ccc([N+](=O)[O-])cc2)c(OC)c1)C(=O)OCC	-6	-23	81*	-6	5	1	-21	-6
CCOc1cc(CNc2ccc(N3CCCC3)cc2)cc(Cl)c1OC	-53	-5	55*	-3	6	-3	2	13
N#Cc1c(N)sc(=S)c2c1CCCC2	14	6	89*	-2	-11	-4	-3	-3
Cc1ccc(S(=O)(=O)NCc2ccccc2)cc1	2	-2	56*	2	-1	-1	-4	-5
COc1cccc(C(=O)Nc2cc3c(cc2N2CCOCC2)n(C)c(=O)n3C)c1	0	5	8	0	-6	1	6	-5
SMILES	SENP1 FRET inh	H9c2 protect	Arrestin-AP2 inh	iPSC survival up	FAS-TE inh	NR3A LBD binder	Arr AP2 CP1	GST GSH counter
Cn1c(N)c(C(=O)COC(=O)c2ccco2)c(=O)n(C)c1=O	-1	14	7	-4	-11	1	5	0
COc1ccc(NC(=O)CC(C)CC(=O)NCc2ccc(F)cc2)c(OC)c1 (centres undefined)	2	2	-7	0	-3	-4	.	.
CCN1C(c2ccccc2)=C(c2ccccc2)S/C1=C/C=C1\SC(=S)N(C)C1=O	7	-9	57*	0	0	0	-4	14
CCOc1ccc(/C=N/NC(=O)Cc2csc(Nc3cccc(C(F)(F)F)c3)n2)cc1	0	-18	86*	7	22	9	9	2
CC(C)C(=O)OCC(=O)Nc1ccc(N=Nc2ccccc2)cc1	2	1	56*	-2	20	-3	-4	-4
C[C@H]1CN([C@@H](C)CO)S(=O)(=O)c2ccc(C#Cc3cccnc3)cc2O[C@@H]1CN(C)C(=O)Nc1ccc2c(c1)OCO2	3	20	.	-2	-2	.	.	.
Nc1nn(-c2ccccc2)c(N)c1N=Nc1ccccc1F	0	-10	56*	-2	4	-2	-4	-9
COc1ccc(OC)c(NC(=O)c2cc3c(Cl)nc4ccccc4c3s2)c1	-13	-15	104*	-1	-7	9	-7	-11
COc1ccc(NC(=O)N(CCN2CCCC2)Cc2cc3cc(OC)c(OC)cc3[nH]c2=O)cc1	4	4	87*	2	-6	0	5	-8
COC(=O)CSc1nc(SCc2ccc(C)cc2)nc2c1CCCC2	2	-12	99*	-1	26	-2	-7	6
Cc1cc(NC(=O)CS(=O)(=O)c2cn(Cc3cccc(C(F)(F)F)c3)c3ccccc23)no1	1	-28	.	-3	14	.	.	.
Cn1c(=O)c(C(=O)NNC(=O)c2ccccc2Br)c(O)c2ccccc21	1	1	56*	0	2	-2	-7	4
CCOC(=O)C1(C)CCCN(C(=O)c2ccc(OC)cc2OC)C1 (centres undefined)	2	-3	.	8	-4	.	.	.
O=C(Oc1cccc(C(=S)N2CCCCC2)c1)c1ccccc1	1	-13	56*	0	20	0	-1	-1

Screens as filed in PubChem.
